ChEMBL document CHEMBL2375242, “Synthesis of (S)-FTY720 vinylphosphonate analogues and evaluation of their potential as sphingosine kinase 1 inhibitors and activators” (Bioorg Med Chem, 2013)
Active and inactive are the calls of the source. The rule behind the calls is not given here.

Experiments:
Sphingosine kinase 1 [1] = molecular target: T1, Sphingosine kinase 1 (Homo sapiens, UniProt Q9NYA1); test: Inhibition of recombinant GFP-tagged SK1 (unknown origin) expressed in HEK293 cells using sphingosine as substrate at 50 uM after 30 mins by Cerenkov counting analysis relative to control; type: cell-based
T1 sequence (Q9NYA1 whole entry): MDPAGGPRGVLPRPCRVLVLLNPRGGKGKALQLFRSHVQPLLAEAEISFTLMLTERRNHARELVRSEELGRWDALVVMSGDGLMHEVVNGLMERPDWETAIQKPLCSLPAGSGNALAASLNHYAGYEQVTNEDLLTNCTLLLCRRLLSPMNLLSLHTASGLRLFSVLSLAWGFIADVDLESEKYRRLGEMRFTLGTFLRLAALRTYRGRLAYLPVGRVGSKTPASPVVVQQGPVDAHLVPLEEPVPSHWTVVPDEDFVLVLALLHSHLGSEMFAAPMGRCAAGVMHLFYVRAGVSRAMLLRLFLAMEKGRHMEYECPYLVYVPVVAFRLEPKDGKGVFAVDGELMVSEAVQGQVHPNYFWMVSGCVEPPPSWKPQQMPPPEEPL
Summary of the method: (§1)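 Lysate of HEK 293 cells stably overexpressing GFP-SK1 (30 μg protein) was incubated for 30 min at 30 °C with 3 μM sphingosine (Km) in Triton X-100 and 250 μM [γ-32P]ATP in 10 mM MgCl2, at pH 7.4 Tris buffer with phosphatase and protease inhibitors. Compounds were in DMSO; the control was 5% DMSO. [32P]-S1P was extracted into 1-butanol/KCl and measured by Cerenkov counting. Activity is % of the sphingosine-alone control, n = 3, mean ± S.E.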

Sphingosine kinase 1 [2] = molecular target: T1, Sphingosine kinase 1; test: Activity at recombinant GFP-tagged SK1 (unknown origin) expressed in HEK293 cells at 50 uM after 30 mins by Cerenkov counting analysis; type: cell-based
Sphingosine kinase 1 [3] = molecular target: T1, Sphingosine kinase 1; test: Activation of recombinant GFP-tagged SK1 (unknown origin) expressed in HEK293 cells using sphingosine as substrate at 50 uM after 30 mins by Cerenkov counting analysis relative to control; type: cell-based; summary of the method: as §1
Sphingosine kinase 1 [4] = molecular target: T1, Sphingosine kinase 1; test: Activation of recombinant GFP-tagged SK1 (unknown origin) expressed in HEK293 cells using sphingosine as substrate after 30 mins by Cerenkov counting analysis; type: cell-based
Summary of the method: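 Enzyme source: lysates (30 μg) of HEK 293 cells stably overexpressing GFP-SK1, cultured in DMEM/10% FCS with geneticin. Reaction run 30 min at 30 °C with 3 μM sphingosine in Triton X-100 (0.063% final) and 250 μM [γ-32P]ATP in 10 mM MgCl2, pH 7.4 Tris buffer. Compound added in DMSO; control is 5% DMSO, set as 100% activity. [32P]-S1P is extracted into butanol and read by Cerenkov counting. EC50 from concentration-response, n = 3.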

Sphingosine kinase 1 [5] = molecular target: T1, Sphingosine kinase 1; test: Activation of recombinant GFP-tagged SK1 (unknown origin) expressed in HEK293 cells using sphingosine as substrate above 50 uM after 30 mins by Cerenkov counting analysis; type: cell-based; summary of the method: as §1
Sphingosine kinase 1 [6] = molecular target: T1, Sphingosine kinase 1; test: Uncompetitive inhibition of recombinant SK1 (unknown origin) expressed in HEK293 cells after 15 to 20 mins by Cornish-Bowden plot analysis in presence of sphingosine; type: cell-based
Sphingosine kinase 1 [7] = molecular target: T1, Sphingosine kinase 1; test: Competitive inhibition of SK1 (unknown origin) in presence of ATP
Sphingosine kinase 1 [8] = molecular target: T1, Sphingosine kinase 1; test: Uncompetitive inhibition of SK1 (unknown origin) in presence of ATP
Sphingosine kinase 1 [9] = molecular target: T1, Sphingosine kinase 1; test: Inhibition of recombinant GFP-tagged SK1 (unknown origin) expressed in HEK293 cells using sphingosine as substrate at 50 uM after 30 mins by Cerenkov counting analysis relative to control

inhibition (Sphingosine kinase 1 [1])	Activity (Sphingosine kinase 1 [2])	SMILES	Activity (Sphingosine kinase 1 [3])	EC50 (Sphingosine kinase 1 [4])	other results
inactive	inactive	CCCCCCCCc1ccc(CC[C@](N)(/C=C/C(=O)O)CO)cc1	–	–	–
–	–	CCCCCCCCc1ccc(CC[C@](N)(/C=C/P(=O)(O)O)CO)cc1	–	–	Kiuc (Sphingosine kinase 1 [6]): 14.5 µM; Kic (Sphingosine kinase 1 [7]): 10 µM; Kiuc (Sphingosine kinase 1 [8]): 65 µM; inhibition (Sphingosine kinase 1 [9]): 62.7%
20%	inactive	CCCCCCCCc1ccc(CC[C@](N)(/C=C/P(=O)(O)O)CF)cc1	–	–	–
35%	inactive	CCCCCCCCc1ccc(CC[C@]2(N)CCC(=O)OC2)cc1	–	–	–

SMILES	inhibition (Sphingosine kinase 1 [1])	Activity (Sphingosine kinase 1 [2])	Activity (Sphingosine kinase 1 [3])	EC50 (Sphingosine kinase 1 [4])	other results
CCCCCCCCc1ccc(CC[C@](/C=C/P(=O)(O)O)(CO)N=[N+]=[N-])cc1	–	inactive	30%	8.3 µM	Activity (Sphingosine kinase 1 [5]): inactive
CCCCCCCCc1ccc(CC[C@](/C=C/P(=O)(O)O)(CF)N=[N+]=[N-])cc1	–	inactive	30%	5.7 µM	–
